For ten molecules, inhibition results are on record in ChEMBL document CHEMBL1165965, “Synthesis and structure-activity relationships of 1,2,3,4-tetrahydropyrido[2,3-b]pyrazines as potent and selective inhibitors of the anaplastic lymphoma kinase” (Bioorg Med Chem, 2010).

Bounds are passed on as bounds.

For orientation: inhibition means the percentage by which the read-out fell short of the control.

In experiment [1] the target is Myosin light chain kinase 2, skeletal/cardiac muscle (Homo sapiens) (UniProt Q9H1R3). Briefly: Inhibition of MYLK2 at 1 uM.
Experiment [2] addresses Calcium/calmodulin-dependent protein kinase type II subunit gamma (Homo sapiens) (UniProt Q13555). Briefly: Inhibition of CAMK2G at 1 uM. Put shortly:
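Ambit KINOMEscan screen at a single concentration across a 250–400 kinase panel, recorded as percent inhibition. Selectivity was expressed as S(90), the fraction of kinases inhibited >90%.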

Experiment [3] addresses Mitogen-activated protein kinase kinase kinase 9 (Homo sapiens) (UniProt P80192). Briefly: Inhibition of MLK1 at 1 uM.
The target in experiment [4] is Protein-tyrosine kinase 2-beta (Homo sapiens) (UniProt Q14289). Briefly: Inhibition of PYK2 at 1 uM. An outline of the steps: (§1)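 Single-concentration screen on the Ambit KINOMEscan platform, run against a panel of 250–400 kinases. Per-kinase inhibition was also summarized as S(90), the fraction of kinases inhibited by more than 90%.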
Sequence of Protein-tyrosine kinase 2-beta (Homo sapiens) (Q14289 whole entry, looked up): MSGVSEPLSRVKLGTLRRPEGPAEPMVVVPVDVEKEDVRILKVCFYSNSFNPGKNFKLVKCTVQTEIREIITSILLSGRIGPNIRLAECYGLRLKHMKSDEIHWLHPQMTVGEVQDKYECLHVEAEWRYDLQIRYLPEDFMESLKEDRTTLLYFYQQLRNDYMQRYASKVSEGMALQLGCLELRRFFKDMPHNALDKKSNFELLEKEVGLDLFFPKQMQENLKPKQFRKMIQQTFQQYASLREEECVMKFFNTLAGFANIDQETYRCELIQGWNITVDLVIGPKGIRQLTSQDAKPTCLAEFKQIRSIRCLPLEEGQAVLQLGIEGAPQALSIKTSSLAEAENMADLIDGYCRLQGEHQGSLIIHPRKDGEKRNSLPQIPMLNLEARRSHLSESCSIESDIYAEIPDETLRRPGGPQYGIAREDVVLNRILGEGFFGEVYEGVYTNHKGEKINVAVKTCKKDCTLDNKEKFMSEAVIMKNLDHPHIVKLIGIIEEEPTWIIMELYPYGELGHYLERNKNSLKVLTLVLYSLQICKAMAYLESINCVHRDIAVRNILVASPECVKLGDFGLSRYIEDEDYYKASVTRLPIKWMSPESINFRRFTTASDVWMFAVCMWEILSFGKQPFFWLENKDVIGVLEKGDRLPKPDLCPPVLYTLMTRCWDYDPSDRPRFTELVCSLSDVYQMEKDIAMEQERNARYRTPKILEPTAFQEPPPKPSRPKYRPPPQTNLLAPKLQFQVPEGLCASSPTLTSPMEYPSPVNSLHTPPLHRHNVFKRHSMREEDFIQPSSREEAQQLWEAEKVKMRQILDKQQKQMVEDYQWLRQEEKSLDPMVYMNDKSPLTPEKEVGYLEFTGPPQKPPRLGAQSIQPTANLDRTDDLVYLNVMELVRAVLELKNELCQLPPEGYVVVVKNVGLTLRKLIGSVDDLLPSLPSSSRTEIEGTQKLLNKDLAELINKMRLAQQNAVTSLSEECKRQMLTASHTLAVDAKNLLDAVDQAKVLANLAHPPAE
In experiment [5] the target is T1, Muscle, skeletal receptor tyrosine-protein kinase (Homo sapiens) (UniProt O15146).
T1 sequence (whole entry): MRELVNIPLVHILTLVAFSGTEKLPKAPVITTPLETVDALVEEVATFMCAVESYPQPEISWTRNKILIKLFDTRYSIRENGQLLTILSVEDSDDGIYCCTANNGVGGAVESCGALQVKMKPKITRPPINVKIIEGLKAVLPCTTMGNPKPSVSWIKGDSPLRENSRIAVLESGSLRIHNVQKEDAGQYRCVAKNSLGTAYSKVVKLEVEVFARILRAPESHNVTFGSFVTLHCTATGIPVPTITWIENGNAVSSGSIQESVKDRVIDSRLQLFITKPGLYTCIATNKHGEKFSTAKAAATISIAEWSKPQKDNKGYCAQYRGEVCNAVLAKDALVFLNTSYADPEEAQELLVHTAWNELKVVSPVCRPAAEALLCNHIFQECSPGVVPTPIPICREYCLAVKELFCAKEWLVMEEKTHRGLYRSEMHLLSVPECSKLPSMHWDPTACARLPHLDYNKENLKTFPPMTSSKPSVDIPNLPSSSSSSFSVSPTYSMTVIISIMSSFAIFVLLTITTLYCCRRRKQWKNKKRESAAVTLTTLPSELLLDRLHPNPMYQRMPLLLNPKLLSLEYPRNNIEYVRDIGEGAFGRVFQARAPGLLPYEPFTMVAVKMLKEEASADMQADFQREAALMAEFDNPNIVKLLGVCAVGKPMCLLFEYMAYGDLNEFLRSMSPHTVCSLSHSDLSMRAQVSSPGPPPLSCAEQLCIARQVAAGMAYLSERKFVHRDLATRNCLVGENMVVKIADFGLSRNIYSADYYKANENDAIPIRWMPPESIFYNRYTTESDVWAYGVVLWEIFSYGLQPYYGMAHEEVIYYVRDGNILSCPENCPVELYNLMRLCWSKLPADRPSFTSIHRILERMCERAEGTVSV
Briefly: Inhibition of MUSK at 1 uM.

Experiment [6] relates to Phosphatidylinositol 4,5-bisphosphate 3-kinase catalytic subunit alpha isoform (Homo sapiens), P42336 [E542K]. Put plainly: Inhibition of PIK3CA E542K mutant at 1 uM.
For experiment [7], the target named is Ribosomal protein S6 kinase alpha-6 (Homo sapiens) (UniProt Q9UK32). Briefly: Inhibition of RPS6KA6 N-terminal domain1 at 1 uM.
Sequence of Ribosomal protein S6 kinase alpha-6 (Homo sapiens) (Q9UK32 whole entry, the tested form may be a part): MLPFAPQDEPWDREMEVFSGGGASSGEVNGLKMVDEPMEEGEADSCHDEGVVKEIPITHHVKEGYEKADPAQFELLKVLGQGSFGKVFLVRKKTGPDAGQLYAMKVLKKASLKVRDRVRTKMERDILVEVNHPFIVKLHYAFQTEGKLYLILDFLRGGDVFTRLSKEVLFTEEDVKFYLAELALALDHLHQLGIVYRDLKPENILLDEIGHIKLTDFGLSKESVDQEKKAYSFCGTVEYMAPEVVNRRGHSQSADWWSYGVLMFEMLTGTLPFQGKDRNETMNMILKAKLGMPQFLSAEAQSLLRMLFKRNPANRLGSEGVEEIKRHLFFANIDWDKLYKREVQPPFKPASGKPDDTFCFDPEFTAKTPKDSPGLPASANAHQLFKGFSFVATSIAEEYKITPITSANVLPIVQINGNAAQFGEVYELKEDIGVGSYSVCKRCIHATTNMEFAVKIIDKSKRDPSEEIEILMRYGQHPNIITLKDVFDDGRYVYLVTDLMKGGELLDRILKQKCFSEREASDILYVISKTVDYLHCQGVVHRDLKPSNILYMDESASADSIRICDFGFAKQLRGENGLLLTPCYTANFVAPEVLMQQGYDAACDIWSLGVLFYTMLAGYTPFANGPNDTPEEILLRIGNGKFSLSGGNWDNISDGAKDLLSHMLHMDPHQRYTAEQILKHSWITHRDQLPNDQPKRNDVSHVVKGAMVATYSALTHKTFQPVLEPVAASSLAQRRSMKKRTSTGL
In experiment [8] the target is T2, Cyclin-G-associated kinase (Homo sapiens) (UniProt O14976).
T2 sequence (whole entry): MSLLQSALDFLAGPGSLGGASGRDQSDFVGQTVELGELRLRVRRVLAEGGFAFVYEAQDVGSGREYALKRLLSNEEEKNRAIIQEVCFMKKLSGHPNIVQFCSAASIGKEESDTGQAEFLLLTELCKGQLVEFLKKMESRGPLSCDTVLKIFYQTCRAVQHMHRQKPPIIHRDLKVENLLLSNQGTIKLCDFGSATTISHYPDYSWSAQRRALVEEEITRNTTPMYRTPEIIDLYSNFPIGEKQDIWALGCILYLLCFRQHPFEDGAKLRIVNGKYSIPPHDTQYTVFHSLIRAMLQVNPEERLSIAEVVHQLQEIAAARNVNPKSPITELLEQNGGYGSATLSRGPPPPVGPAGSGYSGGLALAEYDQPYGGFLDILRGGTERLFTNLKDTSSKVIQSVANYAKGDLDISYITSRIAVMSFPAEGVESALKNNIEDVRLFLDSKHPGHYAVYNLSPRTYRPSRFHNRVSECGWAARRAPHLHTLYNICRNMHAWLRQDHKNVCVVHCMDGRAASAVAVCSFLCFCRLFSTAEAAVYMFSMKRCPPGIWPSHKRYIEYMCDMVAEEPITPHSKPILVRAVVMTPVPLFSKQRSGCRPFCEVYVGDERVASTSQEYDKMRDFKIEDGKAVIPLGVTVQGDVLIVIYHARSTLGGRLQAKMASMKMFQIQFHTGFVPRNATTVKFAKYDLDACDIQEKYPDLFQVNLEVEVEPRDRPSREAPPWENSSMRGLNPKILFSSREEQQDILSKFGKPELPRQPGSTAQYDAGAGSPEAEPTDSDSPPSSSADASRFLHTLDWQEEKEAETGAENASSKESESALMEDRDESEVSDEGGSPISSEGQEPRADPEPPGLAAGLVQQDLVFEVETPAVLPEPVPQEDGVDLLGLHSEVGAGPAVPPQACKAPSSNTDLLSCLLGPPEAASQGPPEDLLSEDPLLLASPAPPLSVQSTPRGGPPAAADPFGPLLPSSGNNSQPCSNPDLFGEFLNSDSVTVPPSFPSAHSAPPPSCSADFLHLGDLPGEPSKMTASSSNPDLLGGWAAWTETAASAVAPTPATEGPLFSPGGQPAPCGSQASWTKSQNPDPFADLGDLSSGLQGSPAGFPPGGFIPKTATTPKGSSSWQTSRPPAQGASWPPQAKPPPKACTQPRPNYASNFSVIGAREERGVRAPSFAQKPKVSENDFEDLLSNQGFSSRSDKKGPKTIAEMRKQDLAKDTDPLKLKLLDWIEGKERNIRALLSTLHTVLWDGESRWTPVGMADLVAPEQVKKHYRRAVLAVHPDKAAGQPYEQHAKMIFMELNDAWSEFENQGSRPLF
Briefly: Inhibition of GAK at 1 uM. Put shortly: as §1

Experiment [9] concerns the target Ribosomal protein S6 kinase alpha-5 (Homo sapiens) (UniProt O75582). Put plainly: Inhibition of RPS6KA5 N-terminal domain1 at 1 uM.
Experiment [10] addresses Ribosomal protein S6 kinase alpha-1 (Homo sapiens) (UniProt Q15418). Put plainly: Inhibition of RPS6KA1 C-terminal domain2 at 1 uM.
For experiment [11], the target named is Cyclin-dependent kinase 7 (Homo sapiens) (UniProt P50613). Put plainly: Inhibition of CDK7 at 1 uM.
Sequence of Cyclin-dependent kinase 7 (Homo sapiens) (P50613 whole entry, the tested form may be a part): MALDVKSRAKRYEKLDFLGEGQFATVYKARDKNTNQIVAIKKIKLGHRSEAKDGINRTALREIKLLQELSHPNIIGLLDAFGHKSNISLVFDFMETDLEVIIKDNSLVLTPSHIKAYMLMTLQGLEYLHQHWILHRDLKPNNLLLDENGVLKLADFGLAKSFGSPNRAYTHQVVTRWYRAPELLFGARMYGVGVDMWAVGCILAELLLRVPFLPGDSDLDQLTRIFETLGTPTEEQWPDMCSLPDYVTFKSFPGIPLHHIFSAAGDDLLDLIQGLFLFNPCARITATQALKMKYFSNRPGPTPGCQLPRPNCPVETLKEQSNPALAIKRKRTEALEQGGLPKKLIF
Experiment [12] deals with Ribosomal protein S6 kinase alpha-4 (Homo sapiens) (UniProt O75676). Put plainly: Inhibition of RPS6KA4 N-terminal domain1 at 1 uM.
Sequence of Ribosomal protein S6 kinase alpha-4 (Homo sapiens) (O75676 whole entry, looked up, the tested form may be a part): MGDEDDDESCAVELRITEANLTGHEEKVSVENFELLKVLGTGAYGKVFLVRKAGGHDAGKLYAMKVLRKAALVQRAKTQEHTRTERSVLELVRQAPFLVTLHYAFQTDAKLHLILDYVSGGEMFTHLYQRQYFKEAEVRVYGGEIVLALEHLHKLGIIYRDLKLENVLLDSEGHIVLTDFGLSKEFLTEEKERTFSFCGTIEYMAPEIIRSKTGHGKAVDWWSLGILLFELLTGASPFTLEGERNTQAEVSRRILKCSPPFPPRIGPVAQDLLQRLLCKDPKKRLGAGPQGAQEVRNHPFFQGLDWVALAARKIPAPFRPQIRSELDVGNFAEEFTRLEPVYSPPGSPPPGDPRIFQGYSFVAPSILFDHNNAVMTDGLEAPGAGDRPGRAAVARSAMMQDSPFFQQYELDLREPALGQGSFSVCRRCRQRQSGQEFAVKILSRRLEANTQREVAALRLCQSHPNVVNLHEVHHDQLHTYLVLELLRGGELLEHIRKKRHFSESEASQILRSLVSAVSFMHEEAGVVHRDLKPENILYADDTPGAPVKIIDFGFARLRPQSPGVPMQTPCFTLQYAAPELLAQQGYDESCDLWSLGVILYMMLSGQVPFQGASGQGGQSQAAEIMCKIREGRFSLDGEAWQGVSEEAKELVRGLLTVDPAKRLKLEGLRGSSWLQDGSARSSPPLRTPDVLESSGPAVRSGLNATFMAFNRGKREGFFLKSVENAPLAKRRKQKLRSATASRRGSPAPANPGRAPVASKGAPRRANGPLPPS

Sequence of Calcium/calmodulin-dependent protein kinase type II subunit gamma (Homo sapiens) (Q13555 whole entry): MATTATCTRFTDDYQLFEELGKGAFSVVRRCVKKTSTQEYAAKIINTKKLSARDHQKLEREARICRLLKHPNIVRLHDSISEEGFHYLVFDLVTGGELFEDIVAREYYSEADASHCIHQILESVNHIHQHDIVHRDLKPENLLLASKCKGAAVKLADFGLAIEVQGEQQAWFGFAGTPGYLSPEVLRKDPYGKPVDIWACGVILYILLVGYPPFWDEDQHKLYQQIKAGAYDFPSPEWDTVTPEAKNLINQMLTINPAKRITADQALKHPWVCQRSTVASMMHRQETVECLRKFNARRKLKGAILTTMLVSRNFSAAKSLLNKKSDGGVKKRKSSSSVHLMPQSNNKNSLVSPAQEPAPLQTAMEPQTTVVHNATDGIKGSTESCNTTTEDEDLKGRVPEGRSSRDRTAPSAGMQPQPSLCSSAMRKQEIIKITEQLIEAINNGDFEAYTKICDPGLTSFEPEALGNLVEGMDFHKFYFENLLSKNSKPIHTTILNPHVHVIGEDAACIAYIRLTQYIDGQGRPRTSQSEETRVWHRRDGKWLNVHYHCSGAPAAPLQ
Sequence of Ribosomal protein S6 kinase alpha-5 (Homo sapiens) (O75582 whole entry, looked up, the tested form may be a part): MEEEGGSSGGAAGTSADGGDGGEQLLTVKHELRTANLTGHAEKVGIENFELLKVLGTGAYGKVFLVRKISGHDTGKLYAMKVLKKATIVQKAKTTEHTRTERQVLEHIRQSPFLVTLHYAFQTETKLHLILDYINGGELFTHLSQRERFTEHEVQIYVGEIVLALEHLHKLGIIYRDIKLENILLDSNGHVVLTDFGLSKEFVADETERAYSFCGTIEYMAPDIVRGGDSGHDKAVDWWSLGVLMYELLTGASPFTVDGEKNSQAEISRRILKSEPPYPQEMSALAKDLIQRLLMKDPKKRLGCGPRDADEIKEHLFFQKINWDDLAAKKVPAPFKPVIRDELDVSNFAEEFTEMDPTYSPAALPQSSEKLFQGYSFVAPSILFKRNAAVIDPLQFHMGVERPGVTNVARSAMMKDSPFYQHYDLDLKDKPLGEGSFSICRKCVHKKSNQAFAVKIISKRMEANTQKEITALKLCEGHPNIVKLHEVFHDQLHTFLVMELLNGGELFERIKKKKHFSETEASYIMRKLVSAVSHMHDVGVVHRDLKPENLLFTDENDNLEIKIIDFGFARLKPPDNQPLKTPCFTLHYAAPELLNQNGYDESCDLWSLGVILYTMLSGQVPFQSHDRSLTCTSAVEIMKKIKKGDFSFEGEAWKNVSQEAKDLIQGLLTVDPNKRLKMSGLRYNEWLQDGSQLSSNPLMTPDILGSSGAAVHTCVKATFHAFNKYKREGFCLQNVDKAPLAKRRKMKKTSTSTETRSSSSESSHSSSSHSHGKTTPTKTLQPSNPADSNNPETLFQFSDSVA
Sequence of Ribosomal protein S6 kinase alpha-1 (Homo sapiens) (Q15418 whole entry, the tested form may be a part): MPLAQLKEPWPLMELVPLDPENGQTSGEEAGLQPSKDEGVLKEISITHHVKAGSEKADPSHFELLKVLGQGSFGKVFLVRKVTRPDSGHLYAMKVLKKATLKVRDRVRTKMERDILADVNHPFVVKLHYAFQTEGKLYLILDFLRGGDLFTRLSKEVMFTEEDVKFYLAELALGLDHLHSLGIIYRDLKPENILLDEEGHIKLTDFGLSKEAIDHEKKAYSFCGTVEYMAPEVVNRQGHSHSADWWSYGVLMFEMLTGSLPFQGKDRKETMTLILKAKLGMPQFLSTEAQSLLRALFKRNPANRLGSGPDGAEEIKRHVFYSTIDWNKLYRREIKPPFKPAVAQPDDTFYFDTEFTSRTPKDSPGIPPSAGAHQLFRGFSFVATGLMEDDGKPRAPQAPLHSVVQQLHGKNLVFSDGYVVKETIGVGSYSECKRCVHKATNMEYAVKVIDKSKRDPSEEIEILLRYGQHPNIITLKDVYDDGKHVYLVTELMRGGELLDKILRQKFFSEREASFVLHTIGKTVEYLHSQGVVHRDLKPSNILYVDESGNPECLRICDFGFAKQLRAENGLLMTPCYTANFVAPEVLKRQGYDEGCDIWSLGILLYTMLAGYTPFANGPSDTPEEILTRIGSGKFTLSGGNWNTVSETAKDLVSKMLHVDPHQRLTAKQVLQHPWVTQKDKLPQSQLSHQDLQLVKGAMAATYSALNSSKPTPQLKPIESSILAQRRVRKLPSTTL

`FC(F)(F)c1ccc(Cl)cc1CN1CCNc2ncc(-c3ccnc(N4CCNCC4)c3)cc21`: the inhibition in experiment [1] was below 50%; in [2], below 50%; in experiment [3], below 50%; in experiment [4] it was 87%; in [5], below 50%; in [6], below 50%. Moreover, the inhibition in experiment [7], in experiment [8], in experiment [9], in [10], in experiment [11] and in experiment [12] was below 50% in each case.

As for `CN1CCN(c2ccc(-c3cnc4c(c3)N(Cc3cc(Cl)ccc3Cl)CCN4)cn2)CC1`, the inhibition in experiment [1], in [2], in [3], in experiment [4], in [5] and in experiment [6] was below 50% each time. The inhibition in experiment [7], in [8], in experiment [9], in [10], in [11] and in experiment [12] was below 50% in each case.

Take `COC1CCN(C(=O)c2ccc(-c3cnc4c(c3)N(Cc3cc(Cl)ccc3C(F)(F)F)CCN4)cc2)CC1`: the inhibition in [1] was below 50%; in experiment [2], below 50%; in experiment [3], below 50%; in experiment [4] it was 68%; in experiment [5], below 50%; in [7] it was below 50%. In addition, the inhibition in experiment [8], in experiment [9], in [10] and in experiment [12] was below 50% each time.

`O=C(c1ccc(-c2cnc3c(c2)N(Cc2cc(Cl)ccc2C(F)(F)F)CCN3)cc1)N1CCCCC1`: the inhibition in [1], in [2], in experiment [3], in experiment [4], in [5] and in [7] was below 50% in each case. Moreover, the inhibition in experiment [8], in experiment [9], in [10] and in experiment [12] was below 50% each time.

For the molecule `O=C(O)c1ccc(-c2cnc3c(c2)N(Cc2cc(Cl)ccc2C(F)(F)F)CCN3)cc1`, the inhibition in experiment [1], in experiment [2], in experiment [3], in experiment [4], in [5] and in experiment [7] was below 50% in each case. For the same molecule, the inhibition in experiment [8] was 66.5%; in [9], below 50%; in experiment [10] it was below 50%; in experiment [12], below 50%.

Regarding `CN1CCN(c2ccc(-c3cnc4c(c3)N(Cc3cc(F)ccc3F)CCN4)cn2)CC1`, the inhibition in [1], in experiment [2], in experiment [3], in experiment [4], in experiment [5] and in experiment [6] was below 50% in each case. The inhibition in experiment [7], in [8], in experiment [9], in experiment [10], in experiment [11] and in experiment [12] was below 50% each time.

For `O=C(c1ccc(-c2cnc3c(c2)N(Cc2cc(Cl)ccc2C(F)(F)F)CCN3)cc1)N1CCC(N2CCCC2)CC1`, the inhibition is below 50% in experiment [1]; below 50% in experiment [2]; 90.8% in experiment [4]; below 50% in experiment [5]; below 50% in [7]; below 50% in experiment [8]. Besides, the inhibition in [9], in experiment [10] and in experiment [12] was below 50% throughout.

For the molecule `CN1CCN(c2ccc(-c3cnc4c(c3)N(Cc3c(F)ccc(F)c3Cl)CCN4)cn2)CC1`, the inhibition in experiment [1], in experiment [2], in experiment [3], in [4], in experiment [5] and in [6] was below 50% each time. Also, the inhibition in experiment [7], in [8], in experiment [9], in [10], in [11] and in experiment [12] was below 50% throughout.

Regarding `CC(=O)N1CCN(c2cc(-c3cnc4c(c3)N(Cc3cc(Cl)ccc3C(F)(F)F)CCN4)ccn2)CC1`, the inhibition was below 50% in experiment [1]; below 50% in experiment [2]; below 50% in [3]; 84% in [4]; below 50% in experiment [5]; below 50% in experiment [6]. Further, the inhibition in [7], in experiment [8], in [9], in experiment [10], in [11] and in experiment [12] was below 50% each time.

For `CN1CCN(c2ccc(-c3cnc4c(c3)N(Cc3cc(Cl)ccc3C(F)(F)F)CCN4)cn2)CC1`, the inhibition in experiment [1] was below 50%; in experiment [2] it was below 50%; in [3], below 50%; in experiment [4], 71%; in [5], below 50%; in experiment [6] it was below 50%. Moreover, the inhibition in experiment [7], in experiment [8], in [9], in [10], in experiment [11] and in [12] was below 50% throughout.
